Rows were chosen to be rich in hits. Some 0.83% of all compounds tested hit in one or more screens of this group.
ABCB1 block – blocks JC-1 efflux by human ABCB1 transporter; CCRF-Adr cells, flow cytometry; inhibition, % at 6.6 µM; 0.067% of 190,000 active; AID 1326; in the data active means inhibition above about 40%;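 further: 0% = vehicle and 100% = reference inhibitor; higher value means more JC-1 retained so stronger ABCB1 efflux block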
RGS4-Gao reg – modulates binding of RGS4 to human Galphao; 0.33% of 220,000 active; AID 1415; Multiplexed bead flow cytometry; actives lie on both sides; P09471; binding response (% of control), % at 10 µM; in the data active means binding response below about 49% or above about 150%; inactive means in between;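 further: fluorescent Galphao activated with aluminum fluoride binding bead-coupled RGS4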
RGS8-Gao reg – regulators of human RGS8-Galphao interaction | multiplexed bead flow cytometry, RGS8-Galphao binding; actives lie on both sides | response (percent of control binding), % at 10 µM | P09471 | 0.34% of 220,000 active | AID 1423; in the data active means response below about 60% or above about 140%; inactive means in between;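 further: Galphao activated as the GDP aluminium fluoride complex binding bead-coupled RGS8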
RGS7-Gao – regulators of human RGS7-Galphao interaction | P09471 | Multiplexed bead flow cytometry, RGS7-Galphao binding; actives lie on both sides | binding response (% of control), % at 10 µM | 0.35% of 220,000 active | AID 1439; in the data active means binding response below about 49% or above about 150%; inconclusive means no clear call, values can overlap the other calls; inactive means in between;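 further: fluorescent Galphao held in activated GDP-AlF4 state binding bead-coupled RGS7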
RGS16-Gao HTS – regulators of human RGS16-Galphao interaction; bead-based flow cytometry RGS16-Galphao binding, fluorescence; actives lie on both sides; binding response (% of control), % at 10 µM; 0.38% of 220,000 active; AID 1441;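 further: Galphao activated by GDP with aluminum fluoride before binding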
Target sequence (O15492 whole entry, looked up): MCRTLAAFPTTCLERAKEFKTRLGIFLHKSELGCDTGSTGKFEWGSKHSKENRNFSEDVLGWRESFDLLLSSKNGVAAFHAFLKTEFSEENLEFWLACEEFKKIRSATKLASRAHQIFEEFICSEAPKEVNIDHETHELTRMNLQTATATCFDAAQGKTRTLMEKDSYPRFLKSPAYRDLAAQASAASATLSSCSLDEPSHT
Target sequence (P09471 whole entry, looked up): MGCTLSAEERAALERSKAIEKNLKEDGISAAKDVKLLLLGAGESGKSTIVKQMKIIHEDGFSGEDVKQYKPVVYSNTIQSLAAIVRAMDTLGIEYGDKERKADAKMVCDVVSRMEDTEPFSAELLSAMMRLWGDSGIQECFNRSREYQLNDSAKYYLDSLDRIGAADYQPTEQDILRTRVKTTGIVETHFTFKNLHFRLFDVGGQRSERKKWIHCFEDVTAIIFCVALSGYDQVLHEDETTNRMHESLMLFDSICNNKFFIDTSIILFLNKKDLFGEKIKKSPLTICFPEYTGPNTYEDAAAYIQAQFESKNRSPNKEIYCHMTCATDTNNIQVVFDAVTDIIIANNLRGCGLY
ABCG2 block – blocks JC-1 efflux by human ABCG2 transporter; 0.1% of 190,000 active; IgMXP3 cells, flow cytometry; inhibition, % at 6.6 µM; Q9UNQ0;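 active means inhibition above 80%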;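 further: 0% = DMSO and 100% = nicardipine control wells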
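Test system: IgMXP3 cells (ABCG2) mixed with DDAO far-red-labelled CCRF-Adr cells (ABCB1). Reagent: JC-1 transporter substrate. Compound dosing: single test compound dose, 6.6 µM final. Times: 10 min compound exposure, 25 °C. Detection: flow cytometry of retained JC-1 fluorescence. Read-out basis: efflux inhibition in percent versus controls. Controls: nicardipine and DMSO wells.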
RGS-Gao – RGS4-Galphao interaction regulator (human). 99% of 1,600 active. RGS4–Galpha-o binding response, % at 10 µM. multiplexed bead flow cytometry, RGS–Galpha-o binding. shares compounds with RGS16-Gao HTS. AID 1504;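 further: fluorescently labeled Galpha-o bound to GDP with aluminium fluoride binding biotinylated RGS beads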
Avidin counter – counter-screen: compounds disrupting biotin binding to avidin beads | shares compounds with RGS16-Gao HTS | inhibition, % at 10 µM | 1,700 tested, under 10 active | streptavidin beads, fluorescein-biotin binding, flow cytometry;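 active means inhibition above 50%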;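 further: median green fluorescence of gated singlet beads compared with DMSO control wells; 0% = DMSO wells and 100% = complete loss of bead fluorescence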
RGS8-Gao confirm – confirmation of regulators of human RGS8-Galphao interaction; 3% of 1,700 active; bead-based flow cytometry RGS8-Galphao binding, fluorescence; actives lie on both sides; binding response (% of control), % at 10 µM; shares compounds with RGS16-Gao HTS; AID 1836; in the data active means binding response below about 72% or above about 130%; inactive means in between;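 further: Galphao activated as GDP AlF4 complex before binding bead RGS8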
RGS7-Gao confirm – RGS7-Galphao interaction regulation, single point confirmation; shares compounds with RGS16-Gao HTS; bead-based flow cytometry RGS7-Galphao binding; actives lie on both sides; response (percent of control binding), % at 10 µM; 7.8% of 1,700 active; AID 1837; in the data active means response below about 75% or above about 130%; inactive means in between;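 further: fluorescent Galphao activated with GDP and aluminum fluoride binding bead-coupled RGS7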
RGS16-Gao single – confirmation of regulators of human RGS16-Galphao interaction; bead-based flow cytometry, RGS16-Galphao binding; actives lie on both sides; 4% of 1,700 active; shares compounds with RGS16-Gao HTS; response (% of control binding), % at 10 µM; in the data active means response below about 74% or above about 130%; inactive means in between;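 further: Galphao activated as the GDP aluminium fluoride complex binding bead-coupled RGS16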
RGS4-Gao confirm – RGS4-Galphao interaction regulation, single point confirmation; 4% of 1,700 active; AID 1840; shares compounds with RGS16-Gao HTS; binding response (% of control), % at 10 µM; RGS4-Galphao binding, multiplexed bead flow cytometry; actives lie on both sides; in the data active means binding response below about 74% or above about 130%; inactive means in between
RGS19-Gao single – RGS19-Galphao interaction regulation, single point confirmation; response (percent of control binding), % at 10 µM; shares compounds with RGS16-Gao HTS; bead-based flow cytometry RGS19-Galphao binding; actives lie on both sides; 5% of 1,700 active; in the data active means response below about 50% or above about 160%; inactive means in between;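 further: 100% = no compound control and 0% = blank background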
* marks the source's active call; other numbers are inactive results; ? = inconclusive; . = no result shown; [ ] = dose if it differs, or a comment. Unless noted, how the calls were made is not given here.

SMILES	ABCB1 block	RGS4-Gao reg	RGS8-Gao reg	RGS7-Gao	RGS16-Gao HTS	ABCG2 block	RGS-Gao	Avidin counter	RGS8-Gao confirm	RGS7-Gao confirm	RGS16-Gao single	RGS4-Gao confirm	RGS19-Gao single
CCOc1ccc(NC(=O)COC(=O)CCS(=O)(=O)c2ccc(C)cc2)cc1	0.6	100.4	102.3	100.4	112.8	1.9	.	.	.	.	.	.	.
Cc1ccc(S(=O)(=O)N(C)C)cc1NC(=O)C(C)Sc1ccccc1 (stereo not given)	0.5	100.4	101.9	95.3	108.2	3.1	.	.	.	.	.	.	.
CCNC(=O)c1ccccc1NC(=O)c1cccc(S(=O)(=O)N2CCOCC2)c1	0.1	-14.3*	6.6*	-3.6*	-4.5*	-0.5	.	0.1	102.0	104.0	102.5	101.2	100.8
CC1CCC2C(=O)N(c3ccc(Cc4ccncc4)cc3)C(=O)C2C1 (stereo not given)	2.5	96.4	98.3	94.2	97.3	5.0	.	.	.	.	.	.	.
COc1ccc(OC)c(-c2c3cc(O)c(=O)cc-3oc3cc(O)c(O)cc23)c1	-1.3	38.7*	35.7*	4.7*	17.0*	-19.9	.	.	.	.	.	.	.
CCOC(=O)C(=Cc1ccc(-n2ccnc2)cc1)C(=O)OCC	0.1	4.6*	6.7*	?	-2.5*	0.9	.	-1.9	100.0	105.2	100.4	103.3	94.1
O=C(Nc1ccccc1F)NC1CCN(Cc2nnnn2Cc2ccc(F)cc2)CC1	0.0	100.1	101.0	98.7	100.8	1.0	.	.	.	.	.	.	.
COc1ccc(CCNC(=O)COC(=O)C23CC4CC(CC(Br)(C4)C2)C3)cc1	2.5	90.9	75.9	86.8	13.5*	24.4	90.9*	0.9	103.8	104.0	107.5	104.3	101.8
Cc1nn(C)c(C(=O)NC2C3CC4CC(C3)CC2C4)c1Cl (stereo not given)	0.3	87.2	62.6	87.0	9.8*	2.5	87.2*	0.4	99.7	93.9	93.5	96.0	93.1
COc1ccc(C(=O)Nc2ccc3oc(Cc4ccc(Cl)cc4)nc3c2)cc1OC	0.8	96.1	98.8	102.8	99.3	-0.2	.	.	.	.	.	.	.
C1=Nc2c(Nc3ccccc3)ncnc2Oc2ccccc21	0.1	86.3	88.9	100.9	80.5	0.5	.	.	.	.	.	.	.
CC(=O)Nc1ccc(Nc2c3c4c(cccc4n(C)c2=O)C(=O)c2ccccc2-3)cc1	10.2	99.0	95.8	97.9	69.4	9.5	.	.	.	.	.	.	.
CC(C)(C)c1ccc(-c2nc(-c3ccncc3)no2)cc1	-1.6	81.4	75.0	89.4	22.9*	-5.0	81.4*	.	.	.	.	.	.
COc1cc(CC(=O)N2CCc3ccccc32)cc(OC)c1OC	2.2	146.1	.	.	.	9.2	.	2.1	99.7	99.1	98.3	97.5	98.0
COc1cc2nc(SCC(N)=O)n(CCC3=CCCCC3)c(=O)c2cc1OC	1.4	99.7	102.8	97.8	107.4	4.4	.	.	.	.	.	.	.

Assay outcomes deposited in PubChem BioAssay by NMMLSC.
